From ChEMBL document CHEMBL5303300, “EUbOPEN Chemogenomics Library - Multiplex” (2023)
Several values for one entry are separate records, joined by “and”; a condition that tells them apart may be missing. Equal values may be shown once.

Legend:
Assay type in all cases: toxicity, cell-based
Fibroblast = test: Multiplex assay against human fibroblast; settings: number of replicates 2
Summary of the method: (§1)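 Tubulin, mitochondrial-mass and membrane-permeability phenotypes are per cents of healthy-nucleus cells. Cells were gated by CellPathfinder machine learning into Hoechst high-intensity objects or normal cells, normal cells into healthy, pyknosed or fragmented nuclei, and pyknosed cells into mitotic or apoptotic. Before that, live cells stained at seeding with Hoechst33342, BioTracker Green Microtubule Cytoskeleton Dye, MitoTracker Red and Annexin V Alexa Fluor 680 were imaged on a CQ1 microscope at 37°C and 5% CO2 after compound addition.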

HEK-293T = test: Multiplex assay against HEK293T; settings: human, number of replicates 2; summary of the method: as §1
U2OS = test: Multiplex assay against U2OS; settings: human, number of replicates 2; summary of the method: as §1
[1] = 12 h, 1 µM, compound concentration 1 uM
[2] = 12 h, 10 µM, compound concentration 10 uM
[3] = 24 h, 1 µM, compound concentration 1 uM
[4] = 24 h, 10 µM, compound concentration 10 uM
[5] = 48 h, 1 µM, compound concentration 1 uM
[6] = 48 h, 10 µM, compound concentration 10 uM

CN(C)CCCN1c2ccccc2Sc2ccc(Cl)cc21.Cl [CHLORPROMAZINE HYDROCHLORIDE]
Population Apoptotic (%) (Fibroblast; [1]): 40% and 38%
Population Fragmented Nuclei (%) (Fibroblast; [1]): 16% and 14%
Population Healthy Nuclei (%) (Fibroblast; [1]): 51% and 64%
Population Hoechst High Intensity Objects (%) (Fibroblast; [1]): 0%
Population Membrane Permeable-Phenotype (%) (Fibroblast; [1]): 7% and 5%
Population Mitochondria Different-Phenotype (%) (Fibroblast; [1]): 1% and 2%
Population Mitotic Cells (%) (Fibroblast; [1]): 59% and 61%
Population Normal (%) (Fibroblast; [1]): 100%
Population Pyknosed Nuclei (%) (Fibroblast; [1]): 32% and 21%
Population Tubulin-Different-Phenotype (%) (Fibroblast; [1]): 14% and 13%
Total Cell Count (Fibroblast; [1]): 190 and 200
Population Apoptotic (%) (Fibroblast; [2]): 52% and 41%
Population Fragmented Nuclei (%) (Fibroblast; [2]): 15% and 22%
Population Healthy Nuclei (%) (Fibroblast; [2]): 65% and 62%
Population Hoechst High Intensity Objects (%) (Fibroblast; [2]): 0%
Population Membrane Permeable-Phenotype (%) (Fibroblast; [2]): 5% and 1%
Population Mitochondria Different-Phenotype (%) (Fibroblast; [2]): 5% and 9%
Population Mitotic Cells (%) (Fibroblast; [2]): 47% and 58%
Population Normal (%) (Fibroblast; [2]): 99% and 100%
Population Pyknosed Nuclei (%) (Fibroblast; [2]): 19% and 14%
Population Tubulin-Different-Phenotype (%) (Fibroblast; [2]): 45% and 36%
Total Cell Count (Fibroblast; [2]): 187 and 323
Population Apoptotic (%) (Fibroblast; [3]): 64% and 46%
Population Fragmented Nuclei (%) (Fibroblast; [3]): 15% and 17%
Population Healthy Nuclei (%) (Fibroblast; [3]): 58% and 66%
Population Hoechst High Intensity Objects (%) (Fibroblast; [3]): 0%
Population Membrane Permeable-Phenotype (%) (Fibroblast; [3]): 13% and 6%
Population Mitochondria Different-Phenotype (%) (Fibroblast; [3]): 1% and 3%
Population Mitotic Cells (%) (Fibroblast; [3]): 35% and 53%
Population Normal (%) (Fibroblast; [3]): 100%
Population Pyknosed Nuclei (%) (Fibroblast; [3]): 25% and 16%
Population Tubulin-Different-Phenotype (%) (Fibroblast; [3]): 23% and 12%
Total Cell Count (Fibroblast; [3]): 206 and 196
Population Apoptotic (%) (Fibroblast; [4]): 80% and 58%
Population Fragmented Nuclei (%) (Fibroblast; [4]): 15% and 24%
Population Healthy Nuclei (%) (Fibroblast; [4]): 72% and 65%
Population Hoechst High Intensity Objects (%) (Fibroblast; [4]): 1%
Population Membrane Permeable-Phenotype (%) (Fibroblast; [4]): 2% and 1%
Population Mitochondria Different-Phenotype (%) (Fibroblast; [4]): 16% and 15%
Population Mitotic Cells (%) (Fibroblast; [4]): 19% and 41%
Population Normal (%) (Fibroblast; [4]): 98%
Population Pyknosed Nuclei (%) (Fibroblast; [4]): 11% and 10%
Population Tubulin-Different-Phenotype (%) (Fibroblast; [4]): 49% and 42%
Total Cell Count (Fibroblast; [4]): 187 and 299
Population Apoptotic (%) (Fibroblast; [5]): 82% and 60%
Population Fragmented Nuclei (%) (Fibroblast; [5]): 19% and 15%
Population Healthy Nuclei (%) (Fibroblast; [5]): 60% and 71%
Population Hoechst High Intensity Objects (%) (Fibroblast; [5]): 0%
Population Membrane Permeable-Phenotype (%) (Fibroblast; [5]): 7% and 4%
Population Mitochondria Different-Phenotype (%) (Fibroblast; [5]): 4% and 1%
Population Mitotic Cells (%) (Fibroblast; [5]): 17% and 39%
Population Normal (%) (Fibroblast; [5]): 99%
Population Pyknosed Nuclei (%) (Fibroblast; [5]): 20% and 12%
Total Cell Count (Fibroblast; [5]): 195 and 226
Population Apoptotic (%) (Fibroblast; [6]): 73% and 90%
Population Fragmented Nuclei (%) (Fibroblast; [6]): 23% and 32%
Population Healthy Nuclei (%) (Fibroblast; [6]): 67% and 57%
Population Hoechst High Intensity Objects (%) (Fibroblast; [6]): 1% and 0%
Population Membrane Permeable-Phenotype (%) (Fibroblast; [6]): 2%
Population Mitochondria Different-Phenotype (%) (Fibroblast; [6]): 5% and 7%
Population Mitotic Cells (%) (Fibroblast; [6]): 26% and 9%
Population Normal (%) (Fibroblast; [6]): 99%
Population Pyknosed Nuclei (%) (Fibroblast; [6]): 9%
Population Tubulin-Different-Phenotype (%) (Fibroblast; [6]): 33% and 34%
Total Cell Count (Fibroblast; [6]): 201 and 323
Population Apoptotic (%) (HEK-293T; [1]): 54% and 40%
Population Fragmented Nuclei (%) (HEK-293T; [1]): 3% and 4%
Population Healthy Nuclei (%) (HEK-293T; [1]): 81% and 82%
Population Hoechst High Intensity Objects (%) (HEK-293T; [1]): 13% and 8%
Population Membrane Permeable-Phenotype (%) (HEK-293T; [1]): 1% and 2%
Population Mitochondria Different-Phenotype (%) (HEK-293T; [1]): 25% and 15%
Population Mitotic Cells (%) (HEK-293T; [1]): 45% and 59%
Population Normal (%) (HEK-293T; [1]): 86% and 91%
Population Pyknosed Nuclei (%) (HEK-293T; [1]): 14% and 12%
Population Tubulin-Different-Phenotype (%) (HEK-293T; [1]): 53% and 48%
Total Cell Count (HEK-293T; [1]): 443 and 595
Population Apoptotic (%) (HEK-293T; [2]): 55%
Population Fragmented Nuclei (%) (HEK-293T; [2]): 1% and 2%
Population Healthy Nuclei (%) (HEK-293T; [2]): 80% and 78%
Population Hoechst High Intensity Objects (%) (HEK-293T; [2]): 9% and 6%
Population Membrane Permeable-Phenotype (%) (HEK-293T; [2]): 2%
Population Mitochondria Different-Phenotype (%) (HEK-293T; [2]): 40% and 53%
Population Mitotic Cells (%) (HEK-293T; [2]): 44%
Population Normal (%) (HEK-293T; [2]): 90% and 93%
Population Pyknosed Nuclei (%) (HEK-293T; [2]): 17% and 19%
Population Tubulin-Different-Phenotype (%) (HEK-293T; [2]): 83% and 88%
Total Cell Count (HEK-293T; [2]): 580 and 531
Population Apoptotic (%) (HEK-293T; [3]): 57% and 47%
Population Fragmented Nuclei (%) (HEK-293T; [3]): 7% and 5%
Population Healthy Nuclei (%) (HEK-293T; [3]): 80% and 88%
Population Hoechst High Intensity Objects (%) (HEK-293T; [3]): 5% and 7%
Population Membrane Permeable-Phenotype (%) (HEK-293T; [3]): 1%
Population Mitochondria Different-Phenotype (%) (HEK-293T; [3]): 12% and 4%
Population Mitotic Cells (%) (HEK-293T; [3]): 42% and 52%
Population Normal (%) (HEK-293T; [3]): 94% and 92%
Population Pyknosed Nuclei (%) (HEK-293T; [3]): 11% and 6%
Population Tubulin-Different-Phenotype (%) (HEK-293T; [3]): 36% and 29%
Total Cell Count (HEK-293T; [3]): 621 and 951
Population Apoptotic (%) (HEK-293T; [4]): 67% and 63%
Population Fragmented Nuclei (%) (HEK-293T; [4]): 4%
Population Healthy Nuclei (%) (HEK-293T; [4]): 81% and 82%
Population Hoechst High Intensity Objects (%) (HEK-293T; [4]): 6% and 9%
Population Membrane Permeable-Phenotype (%) (HEK-293T; [4]): 1%
Population Mitochondria Different-Phenotype (%) (HEK-293T; [4]): 46% and 48%
Population Mitotic Cells (%) (HEK-293T; [4]): 32% and 36%
Population Normal (%) (HEK-293T; [4]): 93% and 90%
Population Pyknosed Nuclei (%) (HEK-293T; [4]): 14% and 13%
Population Tubulin-Different-Phenotype (%) (HEK-293T; [4]): 86% and 82%
Total Cell Count (HEK-293T; [4]): 619 and 581
Population Apoptotic (%) (HEK-293T; [5]): 31% and 16%
Population Fragmented Nuclei (%) (HEK-293T; [5]): 9% and 8%
Population Healthy Nuclei (%) (HEK-293T; [5]): 85% and 87%
Population Hoechst High Intensity Objects (%) (HEK-293T; [5]): 8% and 10%
Population Membrane Permeable-Phenotype (%) (HEK-293T; [5]): 5% and 3%
Population Mitochondria Different-Phenotype (%) (HEK-293T; [5]): 1% and 0%
Population Mitotic Cells (%) (HEK-293T; [5]): 68% and 83%
Population Normal (%) (HEK-293T; [5]): 91% and 89%
Population Pyknosed Nuclei (%) (HEK-293T; [5]): 5% and 3%
Population Tubulin-Different-Phenotype (%) (HEK-293T; [5]): 14% and 11%
Total Cell Count (HEK-293T; [5]): 1435 and 2116
Population Apoptotic (%) (HEK-293T; [6]): 44% and 58%
Population Fragmented Nuclei (%) (HEK-293T; [6]): 5% and 6%
Population Healthy Nuclei (%) (HEK-293T; [6]): 86% and 85%
Population Hoechst High Intensity Objects (%) (HEK-293T; [6]): 9% and 10%
Population Membrane Permeable-Phenotype (%) (HEK-293T; [6]): 4% and 6%
Population Mitochondria Different-Phenotype (%) (HEK-293T; [6]): 8% and 12%
Population Mitotic Cells (%) (HEK-293T; [6]): 55% and 41%
Population Normal (%) (HEK-293T; [6]): 90% and 89%
Population Pyknosed Nuclei (%) (HEK-293T; [6]): 8%
Population Tubulin-Different-Phenotype (%) (HEK-293T; [6]): 64% and 60%
Total Cell Count (HEK-293T; [6]): 952 and 839
Population Healthy Nuclei (%) (U2OS; [1]): 42% and 81%
Population Hoechst High Intensity Objects (%) (U2OS; [1]): 0%
Population Membrane Permeable-Phenotype (%) (U2OS; [1]): 0% and 1%
Population Mitochondria Different-Phenotype (%) (U2OS; [1]): 0% and 2%
Population Normal (%) (U2OS; [1]): 100%
Population Pyknosed Nuclei (%) (U2OS; [1]): 7% and 15%
Population Tubulin-Different-Phenotype (%) (U2OS; [1]): 100% and 81%
Population Healthy Nuclei (%) (U2OS; [2]): 49% and 77%
Population Hoechst High Intensity Objects (%) (U2OS; [2]): 0% and 1%
Population Membrane Permeable-Phenotype (%) (U2OS; [2]): 6% and 3%
Population Mitotic Cells (%) (U2OS; [2]): 80% and 36%
Population Normal (%) (U2OS; [2]): 100% and 98%
Population Pyknosed Nuclei (%) (U2OS; [2]): 8% and 17%
Population Tubulin-Different-Phenotype (%) (U2OS; [2]): 36% and 42%
Population Healthy Nuclei (%) (U2OS; [3]): 53% and 88%
Population Hoechst High Intensity Objects (%) (U2OS; [3]): 0%
Population Membrane Permeable-Phenotype (%) (U2OS; [3]): 0% and 2%
Population Mitochondria Different-Phenotype (%) (U2OS; [3]): 0% and 1%
Population Mitotic Cells (%) (U2OS; [3]): 0% and 24%
Population Normal (%) (U2OS; [3]): 100%
Population Pyknosed Nuclei (%) (U2OS; [3]): 0% and 9%
Population Tubulin-Different-Phenotype (%) (U2OS; [3]): 87% and 85%
Population Apoptotic (%) (U2OS; [4]): 63% and 64%
Population Healthy Nuclei (%) (U2OS; [4]): 39% and 73%
Population Hoechst High Intensity Objects (%) (U2OS; [4]): 0%
Population Membrane Permeable-Phenotype (%) (U2OS; [4]): 3%
Population Mitochondria Different-Phenotype (%) (U2OS; [4]): 12% and 19%
Population Mitotic Cells (%) (U2OS; [4]): 36% and 35%
Population Normal (%) (U2OS; [4]): 100% and 99%
Population Pyknosed Nuclei (%) (U2OS; [4]): 14% and 20%
Population Tubulin-Different-Phenotype (%) (U2OS; [4]): 32% and 51%
Population Healthy Nuclei (%) (U2OS; [5]): 55% and 88%
Population Hoechst High Intensity Objects (%) (U2OS; [5]): 0%
Population Normal (%) (U2OS; [5]): 100%
Population Pyknosed Nuclei (%) (U2OS; [5]): 3% and 7%
Population Tubulin-Different-Phenotype (%) (U2OS; [5]): 100% and 88%
Population Apoptotic (%) (U2OS; [6]): 92% and 74%
Population Healthy Nuclei (%) (U2OS; [6]): 34% and 66%
Population Hoechst High Intensity Objects (%) (U2OS; [6]): 0%
Population Membrane Permeable-Phenotype (%) (U2OS; [6]): 7% and 4%
Population Mitochondria Different-Phenotype (%) (U2OS; [6]): 7%
Population Normal (%) (U2OS; [6]): 100% and 99%
Population Pyknosed Nuclei (%) (U2OS; [6]): 16% and 24%
Population Tubulin-Different-Phenotype (%) (U2OS; [6]): 51% and 55%
